The nature of assay [1]: S. cerevisiae growth inhibition in permissive medium (OD615), pilot counter-assay for S. cerevisiae lifespan shortening project, permissive growth control (AID 705;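 active = growth inhibition above 25% in both replicates, a cutoff set 3 SD above the mean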). Conditions: OD615, 24 h, at 10 µM, stronger effect = higher value. In outline: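 assay system = Saccharomyces cerevisiae strain carrying genetically modified DeaD replicative-lifespan system | medium = SC raffinose/galactose permissive medium | dosing = 10 µM single dose, 0.25% DMSO | schedule = 24 h compound exposure at 30 °C after 4 h pre-growth | measured by = OD at 615 nm | read-out basis = growth inhibition from lowered OD615 after 24 h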

Assay [2] can be described thus: S. cerevisiae growth inhibition in restrictive medium, OD615, pilot screen, restrictive growth control, yeast lifespan reduction project (AID 706;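 active = growth inhibition above a set limit, 3 SD over mean compound inhibition, in both replicates, cut at about 43% in these data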;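 also: modified DeaD lifespan yeast strain shifted to restrictive glucose medium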). Conditions: OD615, 48 h, at 10 µM, stronger effect = higher value. In short, it runs like this:
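Buffer or medium: CSMM-D glucose medium. Material: genetically modified Saccharomyces cerevisiae, DeaD replicative lifespan assay strain. Times: 48 h compound exposure at 30 °C. Measured by: optical density at 615 nm.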

Assay [3] can be described thus: doxorubicin toxicity protection in MRP-1 cells – H69AR cells, CellTiter-Glo, duplicate, MRP-1 activator project, pilot screen (AID 807;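 active = viability increase at or above a cutoff of the median across tested compounds plus 3 SD, cut at about 8.5% in these data, passing the limit was not always enough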;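 also: compound pretreatment 18-22 h then 72 h combined with doxorubicin; 0% = doxorubicin alone and 100% = vehicle without doxorubicin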). The settings on record: H69AR viability with doxorubicin, CellTiter-Glo luminescence; at 10 µM; stronger effect = higher value.
Assay [4] can be described thus: viability of HCT116 without oncogenic beta-catenin – human colon tumor cells, pilot screen (AID 823;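 active = cell viability at or below a set limit in both duplicate runs, the limit being the all-compound median minus 4 SD, cut at about 23% in these data, passing the limit was not always enough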;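 also: 0% = wells killed by 20 µM Hyamine and 100% = untreated DMSO cell wells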). Conditions: HCT116 beta-catenin knockout viability, CellTiter-Glo, 60 h; at 10 µM; stronger effect = lower value. On the technique in general: Cellular ATP, detected with luciferase, serves as a proxy for viable cell number.
A short description of assay [5]: viability of PTEN-null HCT116 cells – cell-based, HCT116 clonal line, CellTiter-Glo, pilot screen (AID 824;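 active = viability at or below 27.92% in each of two runs, the all-compound median minus 4 SD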;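 also: 0% = 20 µM Hyamine control and 100% = vehicle cell control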). Conditions: HCT116 PTEN-deleted viability, 60 h, at 10 µM, stronger effect = lower value.
Assay [6] can be described thus: RAM pathway blockade in budding yeast – dse1pr::URA3 reporter, 5-FOA selection, pilot screen (AID 869;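 active = inhibition over a set limit, the all-compound mean plus 3 SD, in both replicate runs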;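 also: 0% = DMSO wells with no growth and 100% = 10 µM 1-NA-PP1 with full growth; RAM network block rescues cells from 5-FOA so hits raise OD615 growth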). Conditions: S. cerevisiae dse1pr::URA3 5-FOA growth, OD615, 2 d; at 10 µM; stronger effect = higher value; strain carries analog-sensitive mutant Cbk1 kinase.
Assay [7] in a line: RAM signaling pathway blockade in yeast – S. cerevisiae, Pdr1DBD-CYC8 efflux-inhibited sensitized strain, primary screen (AID 1298).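 Also: 0% = DMSO untreated cells without growth and 100% = 10 µM 1-NA-PP1 full growth; higher means more yeast growth rescued from 5-FOA killing.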 The settings on record: S. cerevisiae cbk1-as DSE1-URA3 strain, 5-FOA growth OD615, 2 d; at 50 µM; stronger effect = higher value.

A number with no mark means an inactive call. Records with an inconclusive call do not appear. The source made the active and inactive calls.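 The calls were made as follows, unless noted: active = RAM network inhibition above 8.4% in each of two replicates, 3 SD over the compound average; inconclusive = above 8.4% inhibition in only one replicate; inactive = 8.4% inhibition or less in each replicate.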

Usually viability stands for a read-out of living cells in per cent, often relative to untreated cells. One may read the inhibition as the drop in the measured response relative to a control, in per cent. `COC(=O)C(C(=O)OC)C(C(=O)OC)C(C(=O)OC)C(=O)OC`: the values for the growth inhibition in assay [1] and in assay [2] were -6.07% and -6.78%, respectively. Further, the viability increase in assay [3] is -1.54%. Moreover, the viability was 97.2% in assay [4] and 92.6% in assay [5]. Besides, in assay [6], the inhibition is 0.42%. The RAM network inhibition in assay [7] is -1.61%.
Turning to `O=C1c2ccccc2C(=O)N1CCCc1nc2ccccc2c(=O)n1-c1cccnc1`, the growth inhibition in assay [1] was -1.63%; in assay [2] it was 7.23%. Besides, the viability increase in assay [3] is -3.29%. The figures for the viability in assay [4] and in assay [5] were 93.1% and 90.8%, respectively. The inhibition in assay [6] was 2.07%. Moreover, the RAM network inhibition in assay [7] was 2.78%.
For `COc1ccccc1OCCNC(=O)c1ccc(S(=O)(=O)N(C)C)cc1`, the growth inhibition was -3.92% in assay [1] and 3.39% in assay [2]. The viability increase in assay [3] was -1.91%. The viability in assay [4] was 100%; in assay [5], 91.9%. In addition, in assay [6], the inhibition is -0.715%. Besides, the RAM network inhibition in assay [7] was 2.71%.
As to `O=C(Nc1cnc2ccccc2c1)c1ccncc1`, the growth inhibition in assay [1] is -8.13%; in assay [2], -8.73%. Besides, the viability increase in assay [3] is -2.98%. Further, the viability in assay [4] was 99.7%; in assay [5], 87.1%. In assay [6], the inhibition is 2.08%. Also, the RAM network inhibition in assay [7] was 1.19%.
Take `Cc1ccc(C)c(-n2nnnc2SCC(=O)Nc2cccc(-c3nnc4n3CCCCC4)c2)c1`: the growth inhibition is 12.3% in assay [1] and 54.4% (active) in assay [2]. Further, in assay [3], the viability increase is -0.74%. For the same compound, the viability in assay [4] is 97.7%; in assay [5] it was 90.9%. In addition, in assay [6], the inhibition is 1.77%. The RAM network inhibition in assay [7] was 6.57%.
With `O=C(Nc1ccc(F)cc1F)N1CCN(C/C=C/c2ccccc2)CC1`, the growth inhibition is -1.48% in assay [1] and 2.67% in assay [2]. Besides, the viability increase in assay [3] was 0.1%. In addition, the viability was 86.7% in assay [4] and 89% in assay [5]. Further, in assay [6], the inhibition is 2.04%. Further, in assay [7], the RAM network inhibition is 0.95%.
With `O=C1c2cccnc2C(=O)N1Cc1cccs1`, the values for the growth inhibition in assay [1] and in assay [2] were -1.61% and -4.64%, respectively. For the same compound, the viability increase in assay [3] was -0.5%. For the same compound, the viability in assay [4] was 98.5%; in assay [5], 102%. For the same compound, the inhibition in assay [6] was 1.4%. For the same compound, in assay [7], the RAM network inhibition was 0.21%.
As for `CC1CC(C)CN(CCCNC(=O)Cn2ncc3c(=O)oc4ccccc4c32)C1` (stereo unspecified), the growth inhibition was -0.3% in assay [1] and 0.08% in assay [2]. In addition, the viability increase in assay [3] is -1.86%. The viability in assay [4] is 99%; in assay [5], 101%. The inhibition in assay [6] is 3.87%. In assay [7], the RAM network inhibition was 5%.
On to `CC1CCN(C(=O)CSc2nnc(Cc3cccn3C)n2-c2ccc(F)cc2)CC1`, for which the growth inhibition was -5.51% in assay [1] and 10.6% in assay [2]. Besides, the viability increase in assay [3] was -0.49%. Moreover, the viability in assay [4] was 88.7%; in assay [5], 92%. In addition, the inhibition in assay [6] was 1.79%. Also, the RAM network inhibition in assay [7] was 2.35%.
`CCCC(=O)Nc1cc(=O)n(C)c(=O)n1C`: the growth inhibition in assay [1] is -12.8%; in assay [2] it was -4.53%. Also, the viability increase in assay [3] was -1.04%. Moreover, the viability in assay [4] is 103%; in assay [5], 94.8%. Further, in assay [6], the inhibition is 0.76%. Moreover, the RAM network inhibition in assay [7] was -0.88%.
Regarding `CCCCCn1c(CNC(=O)c2cccs2)nc2ccccc21`, the growth inhibition in assay [1] was -5.02%; in assay [2], 3.4%. Also, in assay [3], the viability increase is -2.58%. The viability in assay [4] was 90.8%; in assay [5], 94%. The inhibition in assay [6] is 0.42%. The RAM network inhibition in assay [7] was 3.16%.
`CSc1nnc(Cn2c(=O)sc3ccccc32)n1CCc1ccccc1`: the growth inhibition in assay [1] was 3.19%; in assay [2], 9.71%. Besides, the viability increase in assay [3] was -1.75%. In addition, the values for the viability in assay [4] and in assay [5] were 92.2% and 83.3%, respectively. Besides, in assay [6], the inhibition is 2.35%. Also, the RAM network inhibition in assay [7] is 6.93%.
Consider `O=C(Cn1c(=O)oc2cc(S(=O)(=O)N3CCOCC3)ccc21)N1CCc2ccccc2C1`, for which the growth inhibition in assay [1] was -5.1%; in assay [2], -8.57%. For the same compound, in assay [3], the viability increase is -2.45%. Also, the viability in assay [4] is 103%; in assay [5], 93.8%. Also, the inhibition in assay [6] is 2.44%. The RAM network inhibition in assay [7] was 4.35%.
Take `COc1ccc(NC(=O)N(Cc2ccc(C)cc2)Cc2ccccn2)c(OC)c1`: the growth inhibition is -3.04% in assay [1] and 7.11% in assay [2]. In addition, the viability increase in assay [3] is -1.9%. Also, the viability in assay [4] is 91%; in assay [5], 96%. Moreover, the inhibition in assay [6] is 0.455%. The RAM network inhibition in assay [7] was 4.18%.
As for `O=C(Nc1cccnc1)c1cc(-c2ccc(Br)cc2)on1`, the growth inhibition was -9.68% in assay [1] and -9.79% in assay [2]. Moreover, the viability increase in assay [3] is 0.92%. Besides, the viability in assay [4] was 100%; in assay [5], 95.9%. Moreover, the inhibition in assay [6] is 0.76%. Further, the RAM network inhibition in assay [7] is 6.96%.
Regarding `COc1ccc(C2CC(=O)c3cnc(NC(=O)c4ccccc4)nc3C2)cc1OC` (stereo unspecified), the growth inhibition was -3.28% in assay [1] and -0.645% in assay [2]. Besides, the viability increase in assay [3] was -3.55%. In addition, the viability is 105% in assay [4] and 96.6% in assay [5]. Moreover, the inhibition in assay [6] was 0.895%. Also, the RAM network inhibition in assay [7] is 5.34%.
Regarding `O=C(CC1(O)C(=O)Nc2ccccc21)c1ccccc1` (stereo unspecified), the growth inhibition in assay [1] is 1.47%; in assay [2], -8.37%. Further, the viability increase in assay [3] was -3.28%. The viability is 92.2% in assay [4] and 96.7% in assay [5]. The inhibition in assay [6] was 0.055%. The RAM network inhibition in assay [7] is -1.83%.
As to `Cn1nnnc1SCC(=O)c1cccs1`, the growth inhibition in assay [1] is -23.8%; in assay [2], -13%. Also, the viability increase in assay [3] is -2.93%. In addition, the figures for the viability in assay [4] and in assay [5] were 93% and 90.9%, respectively. Further, the inhibition in assay [6] is 1.24%. The RAM network inhibition in assay [7] is 1.92%.

These data come from PubChem BioAssay.
